Laboratory results from publication PMC8178987 (Chemical Science, 2020).

Legend:
Type in all cases: binding
gpPorA = test: Single-channel recording of peptide interaction/translocation with gpPorA; settings: for discrimination of R4 and R9 in competitive blocking: R4 10 µM, cis and R9 100 nM, 150 mM KCl
pPorA-C24 = settings: subconductance pores; R6 1 µM cis; R9 0.5 µM; 150 mM KCl, pH 7.4
pPorA-A24 = test: Single-channel recording of peptide interaction with pPorA-A24
In short: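 Single pores in planar lipid bilayers formed on an aperture prepainted with hexadecane in n-pentane (5 mg mL−1). Test peptide added to the cis side in 0.15 M KCl, 10 mM HEPES, pH 7.4, recorded at −5 and −20 mV. Current was digitally filtered at 4 and 7 kHz with an 8-pole Bessel filter. τoff came from dwell-time histograms.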

pPorA-K24 = test: Single-channel recording of peptide interaction with pPorA-K24; settings: for ion current blockages: cis, 0.15 M KCl, pH 7.4
[1] = 0.5 μM, cis, negative voltages, 0.15 M KCl, pH 7.4
[2] = 0.5 μM, trans, +10 mV to +35 mV, 0.15 M KCl, pH 7.4

hexaarginine [R6]
blockage events (gpPorA; 0.5 μM, cis, above −25 mV, 0.15 M KCl, pH 7.4): not resolved accurately
blockage events (gpPorA; 0.5 μM, cis, higher positive voltages, 0.15 M KCl, pH 7.4): no blockage events were observed
ion current blockage (block) (gpPorA; [1]): 100%
frequency of blockage events (gpPorA; 0.5 μM, cis, −5 mV to −25 mV, 0.15 M KCl, pH 7.4): decreased with an increase in the voltage
ion current blockages (gpPorA; 0.5 μM, trans, 0.15 M KCl, pH 7.4): time-resolved ion current blockages
asymmetry in peptide binding/translocation between cis and trans sides (gpPorA; 0.5 μM, 0.15 M KCl, pH 7.4): no significant asymmetry
Kd (gpPorA; read-out: KDcis, cis, −10 mV, 0.15 M KCl, pH 7.4): 5.19 µM
ion current blockages (pPorA-C24): combination of strong and weak ion current blockages

nonaarginine [R9]
ion current blockages (gpPorA; 0.5 μM, cis, above +40 mV, 0.15 M KCl, pH 7.4): less frequent ion current blockages
frequency of ion current blockages (gpPorA; 0.5 μM, cis, above −40 mV, 0.15 M KCl, pH 7.4): considerably reduced
ion current blockage (block) (gpPorA; [1]): 100%
ion current blockages (gpPorA; 0.5 μM, cis, pH 7.4, 0.15 M KCl, compared with pH 4.5): voltage-dependent well-defined ion current blockages
ion current blockages (gpPorA; 0.5 μM, cis, −5 mV, −10 mV and −15 mV, pH 4.5, citrate buffer, 0.15 M KCl): short-lived, less frequent ion current blockages
pore state on peptide addition (gpPorA; 0.5 μM, cis, −5 mV, 0.15 M KCl, pH 7.4): predominantly remained closed
voltage dependence of kon and koff (gpPorA; 0.5 μM, cis, −10 mV to −35 mV, 0.15 M KCl, pH 7.4): increased with the voltage
ion current blockages (gpPorA; 0.5 μM, cis, −20 mV and −25 mV, pH 4.5, citrate buffer, 0.15 M KCl): no prominent blockage events
ion current blockage (block) (gpPorA; [2]): 100%
voltage dependence of kon and koff (gpPorA; [2]): an increase in the kon and koff
τoff (gpPorA; 0.5 μM, trans, +10 mV, 0.15 M KCl, 10 mM HEPES, pH 7.4, n = 3): 35 ± 3 ms
ion current blockages against the electrophoretic pulling (gpPorA; 0.5 μM, trans, negative voltages, 0.15 M KCl, pH 7.4): ion current blockages against the electrophoretic pulling was observed
asymmetry in peptide binding/translocation between cis and trans sides (gpPorA; 0.5 μM, 0.15 M KCl, pH 7.4): well-defined asymmetry
ion current blockages (gpPorA; 1 μM, cis, added after D9 to the same pores, 0.15 M KCl, pH 7.4): voltage-dependent intense blockage events
τoff (gpPorA; 100 μM, cis, −10 mV, 1 M KCl, 10 mM HEPES, pH 7.4, n = 3): 0.14 ± 0.02 ms
ion current blockage (block) (gpPorA; 100 μM, cis, −10 mV, 1 M KCl, pH 7.4): ~70%
ion current blockages (gpPorA; 100 μM, cis, −20 mV, −30 mV and −50 mV, 1 M KCl, pH 7.4): less frequent to unresolved ion current blockages
discrimination of R4 and R9 in competitive blocking (gpPorA; cis, −20 mV and −25 mV, pH 7.4): discriminated based on τoff
ion current blockages (pPorA-C24): combination of strong and weak ion current blockages
ion current blockages (pPorA-A24; 0.5 μM, cis, −5 mV to −20 mV, 0.15 M KCl, pH 7.4): ion current blockages exclusively at negative voltages
binding affinity (pPorA-A24; directly formed pPorA compared to self-assembled gpPorA): less affinity

nonaaspartate [D9]
ion current blockages (pPorA-K24; 0.5 μM): did not produce defined ion current blockages
ion current blockages (pPorA-K24; 10 μM, +50 mV): very short, less frequent ion current blockage
ion current blockages (pPorA-K24; 10 μM, negative voltages): no ion current blockages were observed
binding affinity (pPorA-K24; compared with R9 binding to cation-selective gpPorA (C24)): weak D9 peptide binding
ion current blockages (gpPorA; 100 μM, cis, different peptide concentrations and voltages, 0.15 M KCl, pH 7.4): did not produce any ion current blockages

tetraarginine [R4]
binding to pore (gpPorA; 10 μM, cis/trans, 0.15 M KCl, pH 7.4): weak electrostatic binding
frequency of the blockage events (gpPorA; 10 μM, cis, negative voltages to −75 mV, 0.15 M KCl, pH 7.4): increased with the voltage
ion current blockages (gpPorA; 10 μM, cis, positive voltages, 0.15 M KCl, pH 7.4): No peptide-induced ion current blockages were detected
ion current blockages (gpPorA; 10 μM, cis, −25 mV, 0.15 M KCl, pH 7.4): occasional ion current blockages
τoff (mean dwell time of blocking) (gpPorA; 10 μM, cis, −75 mV, 0.15 M KCl, 10 mM HEPES, pH 7.4, n = 3): 165 ± 15 μs
ion current blockages (gpPorA; 10 μM, trans, higher positive voltages, 0.15 M KCl, pH 7.4): short, less frequent blockage events
discrimination of R4 and R9 in competitive blocking (gpPorA; cis, −20 mV and −25 mV, pH 7.4): discriminated based on τoff
